According to ChEMBL document CHEMBL5136969, “A niclosamide-tobramycin hybrid adjuvant potentiates cefiderocol against P. aeruginosa” (2021):
Calls of active or inactive are those of the source.

Columns and labels:
[1] = test system: Pseudomonas aeruginosa; experiment: Antibacterial activity against MDR clinical isolate Pseudomonas aeruginosa PA260 assessed as reduction in bacterial growth after 18 hrs by microbroth dilution method; type: functional
Method in brief: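 CLSI broth microdilution. Overnight cultures were adjusted in saline to 0.5 McFarland, diluted 1:50 in Mueller-Hinton broth (MHB), and inoculated at about 5 × 10^5 CFU/mL. Agents were 2-fold serially diluted in MHB, mixed 1:1 with inoculum, and held at 37 °C for 18 h. MIC was the lowest concentration with no visible turbidity, confirmed at 590 nm.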

[2] = test system: Acinetobacter baumannii; experiment: Potentiation of cindamycin-induced antibiotic activity against Acinetobacter baumannii ATCC 17978 assessed as MIC fold reduction at 8 ug/ml after 18 hrs by microbroth dilution method; type: functional; settings: dose 8 µg/ml
Method in brief: (§1)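 Adjuvant held at a fixed 8 μg/mL while the antibiotic was 2-fold serially diluted in Mueller-Hinton broth (MHB), per CLSI microbroth dilution. Overnight cultures were adjusted in saline to 0.5 McFarland, then diluted 1:50 in MHB to about 5 × 10^5 CFU/mL final, and incubated 18 h at 37 °C. MIC was the lowest concentration with no visible turbidity, confirmed at 590 nm. Fold potentiation = MIC alone / MIC with adjuvant.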

[3] = test system: Pseudomonas aeruginosa; experiment: Potentiation of cefiderocol-induced antibiotic activity against […] Pseudomonas aeruginosa PAO1 assessed as MIC fold reduction at 8 ug/ml after 18 hrs by microbroth dilution method; type: functional, organism-based; settings: dose 8.0 µg/ml
Method in brief: (§2)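 Initial screen in MHB using a fixed 8 μg mL−1 of adjuvant combined with each antibiotic under 2-fold dilution. Broth microdilution used about 5 × 10^5 CFU/mL at 37 °C for 18 h, with visible turbidity read and confirmed at 590 nm. Fold-potentiation = antibiotic MIC alone ÷ antibiotic MIC with adjuvant.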

[4] = test system: Acinetobacter baumannii; experiment: Potentiation of piperacilin-induced antibiotic activity against Acinetobacter baumannii ATCC 17978 assessed as MIC fold reduction at 8 ug/ml after 18 hrs by microbroth dilution method; type: functional; settings: dose 8 µg/ml
[5] = test system: Pseudomonas aeruginosa; experiment: Potentiation of ceftolozane-induced antibiotic activity against MDR clinical isolate Pseudomonas aeruginosa PA260 assessed as MIC fold reduction at 8 ug/ml after 18 hrs by microbroth dilution method; type: functional, organism-based; settings: dose 8.0 µg/ml; method in brief: as §1
[6] = test system: Enterococcus faecium; experiment: Antibacterial activity against Enterococcus faecium ATCC 27270 assessed as reduction in bacterial growth after 18 hrs by microbroth dilution method; type: functional
Method in brief: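 CLSI microbroth dilution in MHB. Overnight cultures were adjusted to 0.5 McFarland in saline, diluted 1:50, and inoculated at about 5 × 10^5 CFU/mL. Agents were 2-fold serially diluted and incubated 18 h at 37 °C. MIC is the lowest concentration without visible turbidity, confirmed by absorbance at 590 nm. Medium with and without cells served as controls.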

[7] = test system: Enterobacter cloacae; experiment: Antibacterial activity against Enterobacter cloacae 117029 assessed as potentiation of cefiderocol antibacterial activity by measuring FIC after 18 hrs by microbroth dilution method; type: functional
Method in brief: (§3)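 Checkerboard in Mueller-Hinton broth: cefiderocol 2-fold diluted on one axis, adjuvant 2-fold on the other. Overnight cultures were adjusted to 0.5 McFarland in saline, diluted 1:50 in MHB, and inoculated at about 5 × 10^5 CFU/mL. Incubation was 18 h at 37 °C. Turbidity was read visually and confirmed at 590 nm. FIC index = FIC of antibiotic + FIC of adjuvant; ≤0.5 synergy, >4 antagonism.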

[8] = test system: Pseudomonas aeruginosa; experiment: Potentiation of moxifloxacin-induced antibiotic activity against Pseudomonas aeruginosa PAO1 assessed as MIC fold reduction at 8 ug/ml after 18 hrs by microbroth dilution method; type: functional; settings: dose 8 µg/ml
[9] = test system: Acinetobacter baumannii; experiment: Potentiation of chloamphenicol-induced antibiotic activity against Acinetobacter baumannii ATCC 17978 assessed as MIC fold reduction at 8 ug/ml after 18 hrs by microbroth dilution method; type: functional; settings: dose 8 µg/ml; method in brief: as §1
[10] = test system: Escherichia coli; experiment: Potentiation of aztreonam-induced antibiotic activity against Escherichia coli ATCC 25922 assessed as MIC fold reduction at 8 ug/ml after 18 hrs by microbroth dilution method; type: functional; settings: dose 8 µg/ml; method in brief: as §2
[11] = test system: Pseudomonas aeruginosa; experiment: Antibacterial activity against colistin-resistant clinical isolate Pseudomonas aeruginosa PA91433 assessed as potentiation of cefiderocol antibacterial activity by measuring FIC index after 18 hrs by microbroth dilution method; type: functional
Method in brief: (§4)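 Checkerboard in MHB (iron-replete, not iron-depleted CAMHB). Cefiderocol was 2-fold serially diluted along one axis and the adjuvant along the other. Inoculum was 0.5 McFarland diluted 1:50, about 5 × 10^5 CFU/mL final. Incubation was 18 h at 37 °C, with turbidity read visually and confirmed at 590 nm. FIC was the MIC in combination over the MIC alone for each agent, and the FIC index was their sum. Cut-offs were ≤0.5 synergy, >0.5–4 additive, >4 antagonism.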

[12] = test system: Escherichia coli; experiment: Potentiation of ceftazidime-induced antibiotic activity against Escherichia coli ATCC 25922 assessed as MIC fold reduction at 8 ug/ml after 18 hrs by microbroth dilution method; type: functional; settings: dose 8 µg/ml; method in brief: as §1
[13] = test system: Pseudomonas aeruginosa; experiment: Antibacterial activity against colistin-resistant clinical isolate Pseudomonas aeruginosa PA101243 assessed as reduction in bacterial growth by measuring FIC index after 18 hrs by microbroth dilution method; type: functional; method in brief: as §4
[14] = test system: Pseudomonas aeruginosa; experiment: Antibacterial activity against […] Pseudomonas aeruginosa PAO1 assessed as reduction in bacterial growth after 18 hrs in presence of cefiderocol by microbroth dilution method; type: functional
Method in brief: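 Checkerboard in MHB. Cefiderocol was 2-fold serially diluted along one axis and the adjuvant along the other. Inoculum was prepared from 0.5 McFarland saline suspensions diluted 1:50 in MHB, giving about 5 × 10^5 CFU/mL final. Plates ran 18 h at 37 °C, with turbidity confirmed at 590 nm. FIC = combination MIC ÷ MIC alone for each agent, and FIC index = sum of both. Interpretation: ≤0.5 synergy, >0.5–4 additive, >4 antagonism.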

[15] = test system: Pseudomonas aeruginosa; experiment: Potentiation of colistin-induced antibiotic activity against Pseudomonas aeruginosa PAO1 assessed as MIC fold reduction at 8 ug/ml after 18 hrs by microbroth dilution method; type: functional; settings: dose 8 µg/ml; method in brief: as §1
[16] = test system: Acinetobacter baumannii; experiment: Antibacterial activity against Acinetobacter baumannii ATCC 17978 assessed as potentiation of cefiderocol antibacterial activity by measuring FIC after 18 hrs by microbroth dilution method; type: functional; method in brief: as §3
[17] = test system: Pseudomonas aeruginosa; experiment: Potentiation of ceftolozane-induced antibiotic activity against Pseudomonas aeruginosa PAO1 assessed as MIC fold reduction at 8 ug/ml after 18 hrs by microbroth dilution method; type: functional; settings: dose 8 µg/ml; method in brief: as §1
[18] = test system: Pseudomonas aeruginosa; experiment: Potentiation of vancomycin-induced antibiotic activity against Pseudomonas aeruginosa PAO1 assessed as MIC fold reduction at 8 ug/ml after 18 hrs by microbroth dilution method; type: functional; settings: dose 8 µg/ml
[19] = test system: Escherichia coli; experiment: Potentiation of vancomycin-induced antibiotic activity against Escherichia coli ATCC 25922 assessed as MIC fold reduction at 8 ug/ml after 18 hrs by microbroth dilution method; type: functional; settings: dose 8 µg/ml
[20] = test system: Acinetobacter baumannii; experiment: Potentiation of ceftolozane-induced antibiotic activity against Acinetobacter baumannii ATCC 17978 assessed as MIC fold reduction at 8 ug/ml after 18 hrs by microbroth dilution method; type: functional; settings: dose 8 µg/ml; method in brief: as §1
[21] = test system: Pseudomonas aeruginosa; experiment: Potentiation of cindamycin-induced antibiotic activity against Pseudomonas aeruginosa PAO1 assessed as MIC fold reduction at 8 ug/ml after 18 hrs by microbroth dilution method; type: functional; settings: dose 8 µg/ml; method in brief: as §1
[22] = test system: Pseudomonas aeruginosa; experiment: Potentiation of cefiderocol-induced antibiotic activity against Pseudomonas aeruginosa PAO1 assessed as MIC fold reduction at 8 ug/ml after 18 hrs by microbroth dilution method; type: functional; settings: dose 8 µg/ml; method in brief: as §2
[23] = test system: Acinetobacter baumannii; experiment: Potentiation of vancomycin-induced antibiotic activity against Acinetobacter baumannii ATCC 17978 assessed as MIC fold reduction at 8 ug/ml after 18 hrs by microbroth dilution method; type: functional; settings: dose 8 µg/ml

SMILES: NC[C@H]1O[C@H](O[C@H]2[C@H](OCCCCc3cn(-c4ccc(NC(=O)c5cc(Cl)ccc5O)cc4)nn3)[C@@H](O[C@H]3O[C@H](CO)[C@@H](O)[C@H](N)[C@H]3O)[C@H](N)C[C@@H]2N)[C@H](N)C[C@@H]1O
- MIC [1]: > 128 µg/mL
- fold change (FC) [2]: 4
- Activity [3]: Active
- fold change (FC) [4]: 4
- Activity [5]: Active
- MIC [6]: > 128 µg/mL
- FIC [7]: 0.5
- fold change (FC) [8]: 4
- fold change (FC) [9]: 4
- fold change (FC) [10]: 4
- FIC [11]: 0.016
- fold change (FC) [12]: 4
- FIC [13]: 0.125
- MIC [14]: 0.5 µg/mL
- fold change (FC) [15]: 4
- FIC [16]: 0.25
- fold change (FC) [17]: 4
- fold change (FC) [18]: 4
- fold change (FC) [19]: 4
- fold change (FC) [20]: 4
- fold change (FC) [21]: 4
- fold change (FC) [22]: 4
- fold change (FC) [23]: 4
